The structures appear in SMILES notation. A value given as a limit tells only on which side of the number the result lay.

As a reminder, the IC50 is the midpoint of a concentration-inhibition curve.

The nature of assay [1]: Antiproliferative activity against human Raji cells after 48 hrs by CCK-8 assay. Format: functional, cell-based. The gist of the method:
(§1)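 Dose-response curves run at five concentrations in Ramos and Raji B-cell leukemia lines, with viability read by the CCK-8 method. IC50 is the concentration in micromolar that inhibits cell growth by 50%, taken from these curves.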
A general note: Tetrazolium dyes change colour on reduction, which living cells bring about.

The target of assay [2] is Tyrosine-protein kinase BTK (Homo sapiens, UniProt Q06187). Put plainly: Inhibition of recombinant human N-terminal His-tagged BTK expressed in baculovirus infected sf9 cells using poly(4:1 Glu,Tyr) as substrate by ADP-Glo kinase assay.
Assay [3] can be described thus: Antiproliferative activity against human Ramos cells after 48 hrs by CCK-8 assay. The format is functional, cell-based. The gist of the method: as §1
In assay [4] the target is T1, Tyrosine-protein kinase JAK3 (Homo sapiens, UniProt P52333).
T1 sequence (P52333 whole entry): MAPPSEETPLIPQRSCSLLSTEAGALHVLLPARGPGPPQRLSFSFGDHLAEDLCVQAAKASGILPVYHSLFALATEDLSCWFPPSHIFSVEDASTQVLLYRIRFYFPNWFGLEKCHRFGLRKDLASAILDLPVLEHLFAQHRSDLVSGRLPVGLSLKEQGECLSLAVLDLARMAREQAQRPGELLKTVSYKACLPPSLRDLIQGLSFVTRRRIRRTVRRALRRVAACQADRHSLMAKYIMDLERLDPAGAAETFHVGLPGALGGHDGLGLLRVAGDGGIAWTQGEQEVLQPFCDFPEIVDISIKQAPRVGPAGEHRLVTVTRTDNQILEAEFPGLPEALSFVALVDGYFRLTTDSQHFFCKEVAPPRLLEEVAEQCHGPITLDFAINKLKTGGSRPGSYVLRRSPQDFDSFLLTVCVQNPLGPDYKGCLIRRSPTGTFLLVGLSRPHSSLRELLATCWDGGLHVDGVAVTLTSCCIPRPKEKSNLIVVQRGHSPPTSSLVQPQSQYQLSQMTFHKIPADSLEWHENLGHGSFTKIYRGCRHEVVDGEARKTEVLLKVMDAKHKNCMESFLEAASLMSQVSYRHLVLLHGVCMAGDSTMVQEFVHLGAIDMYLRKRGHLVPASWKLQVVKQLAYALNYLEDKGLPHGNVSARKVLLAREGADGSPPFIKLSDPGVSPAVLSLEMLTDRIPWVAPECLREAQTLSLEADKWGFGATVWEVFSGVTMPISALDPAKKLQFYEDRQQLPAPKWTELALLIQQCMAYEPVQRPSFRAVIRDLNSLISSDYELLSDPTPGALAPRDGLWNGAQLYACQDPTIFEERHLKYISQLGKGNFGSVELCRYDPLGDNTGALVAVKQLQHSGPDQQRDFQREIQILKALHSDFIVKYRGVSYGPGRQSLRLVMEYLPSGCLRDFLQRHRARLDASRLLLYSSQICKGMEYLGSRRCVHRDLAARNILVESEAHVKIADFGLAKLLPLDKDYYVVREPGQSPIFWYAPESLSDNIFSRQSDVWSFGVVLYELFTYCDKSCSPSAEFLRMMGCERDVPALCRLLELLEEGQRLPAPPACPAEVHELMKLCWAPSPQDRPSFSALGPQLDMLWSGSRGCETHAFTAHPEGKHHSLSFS
Put plainly: Inhibition of JAK3 (unknown origin).

Assay [5] can be described thus: Cell cycle arrest in human Ramos cells assessed as accumulation at G2/M phase at 10 uM by propidium iodide staining based flow cytometry (reference value: 1.58%). Format: functional. The method, boiled down: (§2)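 Ramos cells treated, then cell-cycle phase distribution (G0/G1, S, G2/M) measured by flow cytometry. Three separate experiments, expressed as mean±standard deviation.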

Assay [6] has as its system Ramos. Put plainly: Induction of apoptosis in human Ramos cells assessed as late apoptotic cells at 10 uM after 48 hrs by annexin V/FITC propidium iodide staining based flow cytometry relative to control. The format is functional. The gist of the method: (§3)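 Ramos cells exposed for 48 h to the indicated compound concentrations. Cells then stained with annexin V/FITC and analysed by flow cytometry for apoptosis.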
(In flow cytometry, cells or beads pass a laser one at a time.)

Assay [7] concerns Ramos. Put plainly: Induction of apoptosis in human Ramos cells assessed as early apoptotic cells at 10 uM after 48 hrs by annexin V/FITC propidium iodide staining based flow cytometry relative to control. The format is functional. The gist of the method: as §3
Assay [8] deals with Ramos. Kind of assay: Induction of apoptosis in human Ramos cells assessed as viable cells at 10 uM after 48 hrs by annexin V-FITC/propidium iodide staining based flow cytometry relative to control. The format is functional. The conditions noted are these: for viability at 10 µM: Homo sapiens, Ramos, 48 h, read-out: Activity. The method, boiled down: as §3
Assay [9] in a line: Cell cycle arrest in human Ramos cells assessed as accumulation at G0/G1 phase at 10 uM by propidium iodide staining based flow cytometry (reference value: 56.19%). The format is functional. The method, boiled down: as §2
In assay [10] the test system is Ramos. Put plainly: Induction of apoptosis in human Ramos cells assessed as necrotic cells at 10 uM after 48 hrs by annexin V/FITC propidium iodide staining based flow cytometry relative to control. Format: functional. The gist of the method: as §3
A short description of assay [11]: Cell cycle arrest in human Ramos cells assessed as accumulation at S phase at 10 uM by propidium iodide staining based flow cytometry (reference value: 42.23%). The format is functional. The gist of the method:
as §2

Tyrosine-protein kinase BTK, sequence (Q06187 whole entry): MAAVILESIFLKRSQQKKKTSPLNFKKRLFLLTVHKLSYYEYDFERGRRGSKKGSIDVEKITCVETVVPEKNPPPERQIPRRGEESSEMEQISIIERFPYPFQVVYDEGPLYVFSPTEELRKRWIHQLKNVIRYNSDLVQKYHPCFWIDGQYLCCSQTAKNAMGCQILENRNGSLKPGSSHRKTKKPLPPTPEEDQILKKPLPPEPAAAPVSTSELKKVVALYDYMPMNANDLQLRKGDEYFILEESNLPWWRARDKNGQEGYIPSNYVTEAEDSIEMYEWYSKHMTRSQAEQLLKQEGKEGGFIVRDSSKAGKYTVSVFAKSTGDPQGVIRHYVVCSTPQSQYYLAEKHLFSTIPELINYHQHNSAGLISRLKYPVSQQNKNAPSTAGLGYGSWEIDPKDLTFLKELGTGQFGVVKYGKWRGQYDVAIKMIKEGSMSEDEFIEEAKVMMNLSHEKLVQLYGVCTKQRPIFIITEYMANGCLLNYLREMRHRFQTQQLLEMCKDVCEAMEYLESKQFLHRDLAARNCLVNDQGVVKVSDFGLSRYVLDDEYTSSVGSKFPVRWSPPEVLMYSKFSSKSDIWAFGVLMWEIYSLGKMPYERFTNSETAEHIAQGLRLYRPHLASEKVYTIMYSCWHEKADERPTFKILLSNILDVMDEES

Turning to `C=CC(=O)Nc1cccc(-n2cnc3cnc(Nc4ccc(N5CCN(C(C)=O)C(C)C5)cc4)nc32)c1` (stereo unspecified), the IC50 is 24.2 µM in [1], 0.0005 µM in [2], over 40 µM in assay [3] and 0.0612 µM in assay [4].

On to `C=CC(=O)Nc1cccc(-n2cnc3cnc(Nc4ccc(N5CCOCC5)cc4)nc32)c1`, for which the IC50 is 11.8 µM in [1], 0.0151 µM in [2], 11.3 µM in assay [3] and over 0.1 µM in assay [4].

Turning to `C=CC(=O)Nc1cccc(-n2cnc3cnc(Nc4ccc(N5CCN(S(C)(=O)=O)CC5)cc4)nc32)c1`, the IC50 in [1] was over 40 µM; in assay [2] it was 0.0171 µM; in [3], over 40 µM; in [4], 0.0701 µM.

Regarding `C=CC(=O)Nc1cccc(-n2cnc3cnc(Nc4ccc(N5CCN(CC)CC5)cc4)nc32)c1`, the half-maximal inhibitory concentration (IC50) in assay [1] came out at 19.5 µM; in assay [2], 0.0005 µM; in assay [3], 12.1 µM; in assay [4], 0.0675 µM.

`C=CC(=O)Nc1cccc(-n2cnc3cnc(Nc4ccc(N5CCN(S(C)(=O)=O)C(C)C5)cc4)nc32)c1` (stereo unspecified): the IC50 was 31.7 µM in assay [1], 0.0132 µM in [2], over 40 µM in assay [3] and 0.0831 µM in assay [4].

As to `C=CC(=O)Nc1cccc(-n2cnc3cnc(Nc4ccc(OC)cc4)nc32)c1`, the IC50 was 31.2 µM in [1], 0.0971 µM in assay [2], over 40 µM in assay [3] and 0.0672 µM in [4].

As to `C=CC(=O)Nc1cccc(Nc2nc(Nc3ccc(OCCOC)cc3)ncc2F)c1` [SPEBRUTINIB], the IC50 in [1] amounted to 25.3 µM; in assay [3] it was 15.1 µM. Besides, the Activity in [5] is 20.9%; in the assay on Ramos [6], 20.4%; in the assay with Ramos [7] it was 21.1%; in assay [9], 31%; in the assay with Ramos [10], 4.3%; in [11], 47.9%. In addition, in the assay with Ramos [8], the viability at 10 µM came out at 54.2%.

Consider `C=CC(=O)Nc1cccc(-n2cnc3cnc(Nc4ccc(N5CCN(CC)CC5)cc4OC)nc32)c1`, for which the 50% inhibitory concentration (IC50) is over 40 µM in assay [1], over 0.1 µM in [2], over 40 µM in assay [3] and over 0.1 µM in assay [4].

`C=CC(=O)Nc1cccc(-n2cnc3cnc(Nc4ccc(N5CCN(S(C)(=O)=O)CC5)cc4OC)nc32)c1`: the IC50 is 21.9 µM in [1], over 0.1 µM in [2], 38.6 µM in assay [3] and over 0.1 µM in assay [4].

As for `C=CC(=O)Nc1cccc(-n2cnc3cnc(Nc4ccc(OCCCN5CCOCC5)cc4)nc32)c1`, the IC50 in assay [1] came to 12.6 µM; in assay [2], 0.0004 µM; in assay [3], 7.75 µM; in [4] it was 0.0726 µM. Further, the Activity in assay [5] turned out to be 6.61%; in the assay on Ramos [6], 10.9%; in the assay on Ramos [7] it was 41.9%; in [9], 41%; in the assay with Ramos [10], 2.2%; in assay [11] it was 52.4%. Moreover, the viability at 10 µM with Ramos [8] was determined as 44.9%.

`C=CC(=O)Nc1cccc(-n2c(=O)[nH]c3cnc(Nc4ccc(N5CCOCC5)cc4OC)nc32)c1`: the concentration for half-maximal inhibition (IC50) in assay [1] was over 40 µM; in [2], over 0.1 µM; in [3] it was 39.1 µM; in [4], over 0.1 µM.

In the case of `C=CC(=O)Nc1cccc(-n2c(=O)[nH]c3cnc(Nc4ccc(N5CCN(CC)CC5)cc4)nc32)c1`, the half-inhibitory concentration (IC50) in assay [1] was 11.9 µM; in assay [2], over 0.1 µM; in assay [3], 35.2 µM; in assay [4], over 0.1 µM.

Take `C=CC(=O)Nc1cccc(-n2cnc3cnc(Nc4ccc(N5CCN(C)CC5)cc4)nc32)c1`: the IC50 turned out to be 7.55 µM in assay [1], 0.0102 µM in assay [2], 8.22 µM in [3] and 0.0671 µM in [4].

For the molecule `C=CC(=O)Nc1cccc(-n2cnc3cnc(Nc4ccc(N5CCN(C)CC5)cc4OC)nc32)c1`, the half-maximal inhibitory concentration (IC50) in [1] is 13.7 µM; in assay [2], over 0.1 µM; in assay [3], 13.2 µM; in assay [4], over 0.1 µM.

On to `C=CC(=O)N1CCC[C@@H](n2nc(-c3ccc(Oc4ccccc4)cc3)c3c(N)ncnc32)C1` [IBRUTINIB], for which the concentration for half-maximal inhibition (IC50) in assay [1] was found to be 15.2 µM; in [3], 8.11 µM. The Activity in [5] turned out to be 0.15%; in the assay on Ramos [7], 37%; in the assay on Ramos [8], 62%; in [9], 46.4%; in the assay on Ramos [10] it was 0.1%; in assay [11], 53.5%.

Source of the values: ChEMBL document CHEMBL3862041, “Discovery of Novel Bruton's Tyrosine Kinase (BTK) Inhibitors Bearing a N,9-Diphenyl-9H-purin-2-amine Scaffold” (ACS Med Chem Lett, 2016).
